Paper PMC12461553 (RSC Advances, 2025)

How the values were obtained:
MDA-MB-231 cells [1] = assay: SRB cytotoxicity assay, MDA-MB-231; type: cell-based, human
4T1 cells = assay: SRB cytotoxicity assay, 4T1; type: cell-based, murine; conditions: Mus musculus, 4T1, 48 h, read-out: Average cell death (%) 4T1
Procedure, shortened: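 Single-dose screen: cells in DMEM/10% FBS at 37 °C, 5% CO2, seeded at 3000 per well, attached 24 h, then exposed to test compound at 25 μM final for 48 h. Fixed in cold 10% TCA, 1 h, 4 °C; stained 0.057% SRB, 30 min, dark, room temperature; rinsed with 1% acetic acid; dye solubilised in Tris base pH 10.5; absorbance 510 nm; percent cell death.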

MCF-7 cells = assay: SRB cytotoxicity assay, MCF-7; type: cell-based, human
MDA-MB-231 cells [2] = assay: 3D spheroid; type: cell-based, human; conditions: MDA-MB-231, methylcellulose, 8 days
Procedure, shortened: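 Single-cell suspensions in 1.5% methylcellulose/DMEM with 20% FBS were seeded at 1 × 10^5 cells per well over a 1% agarose–DMEM base for non-adherent growth. Cells were treated with test compound (0.5, 1, 2 μM) or doxorubicin and incubated 8 days. Spheres (≥20 cells) were imaged by fluorescence microscopy and counted per microscopic field.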

[3] = tested on: BCL-2 and Survivin expression in MDA-MB-231 cells; assay: Gene expression analysis by RT-qPCR; type: cell-based, human
Procedure, shortened: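 Cells were treated 48 h with varying test compound concentrations, then total RNA was extracted and checked spectrophotometrically. 2 μg RNA was reverse-transcribed to cDNA. BCL2 and Survivin transcripts were measured by RT-qPCR and quantified by the 2−ΔΔCt method against β2-microglobulin as reference gene.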

[4] = Homo sapiens, MDA-MB-231, 48 h, read-out: Average cell death (%) MDA-MB-231
[5] = Homo sapiens, MCF7, 48 h, read-out: Average cell death (%) MCF-7

Cn1c2ccccc2c2c(C(=O)c3ccccc3)c(-c3ccccc3)n(Cc3ccccc3)c(=O)c21 [9a, 4-Benzoyl-2-benzyl-9-methyl-3-phenyl-2,9-dihydro-1H-pyrido[3,4-b]indol-1-one]
cytotoxicity at 25 µM (MDA-MB-231 cells [1]; [4]): 32.8 ± 3.16% | cytotoxicity at 25 µM (4T1 cells): 47.8 ± 3.32% | cytotoxicity at 25 µM (MCF-7 cells; [5]): 9.16 ± 2.08%

COc1ccc(C(=O)c2c(-c3ccccc3)n(Cc3ccccc3)c(=O)c3c2c2ccccc2n3C)cc1 [9b, 2-Benzyl-4-(4-methoxybenzoyl)-9-methyl-3-phenyl-2,9-dihydro-1H-pyrido[3,4-b]indol-1-one]
cytotoxicity at 25 µM (MDA-MB-231 cells [1]; [4]): 20.2 ± 2.16% | cytotoxicity at 25 µM (4T1 cells): 39.8 ± 4.02% | cytotoxicity at 25 µM (MCF-7 cells; [5]): 18.3 ± 3.05%

Cn1c2ccccc2c2c(C(=O)c3ccc(C(F)(F)F)cc3)c(-c3ccccc3)n(Cc3ccccc3)c(=O)c21 [9d, 2-Benzyl-9-methyl-3-phenyl-4-(4-(trifluoromethyl)benzoyl)-2,9-dihydro-1H-pyrido[3,4-b]indol-1-one]
cytotoxicity at 25 µM (MDA-MB-231 cells [1]; [4]): 11.3 ± 0.53% | cytotoxicity at 25 µM (4T1 cells): 15.5 ± 2.15% | cytotoxicity at 25 µM (MCF-7 cells; [5]): 14.2 ± 1.03%

Cn1c2ccccc2c2c(C(=O)c3ccc(F)cc3)c(-c3ccccc3)n(Cc3ccccc3)c(=O)c21 [9e, 2-Benzyl-4-(4-fluorobenzoyl)-9-methyl-3-phenyl-2,9-dihydro-1H-pyrido[3,4-b]indol-1-one]
cytotoxicity at 25 µM (MDA-MB-231 cells [1]; [4]): 7.54 ± 0.71% | cytotoxicity at 25 µM (4T1 cells): 32.2 ± 4.11% | cytotoxicity at 25 µM (MCF-7 cells; [5]): 2 ± 0.52%

Cn1c2ccccc2c2c(C(=O)c3ccccc3)c(-c3ccccc3)n(CCc3ccccc3)c(=O)c21 [10a, 4-Benzoyl-9-methyl-2-phenethyl-3-phenyl-2,9-dihydro-1H-pyrido[3,4-b]indol-1-one]
cytotoxicity at 25 µM (MDA-MB-231 cells [1]; [4]): 3.66 ± 0.31% | cytotoxicity at 25 µM (4T1 cells): 46.6 ± 2.18% | cytotoxicity at 25 µM (MCF-7 cells; [5]): 1.67 ± 0.3%

COc1ccc(C(=O)c2c(-c3ccccc3)n(CCc3ccccc3)c(=O)c3c2c2ccccc2n3C)cc1 [10b, 4-(4-Methoxybenzoyl)-9-methyl-2-phenethyl-3-phenyl-2,9-dihydro-1H-pyrido[3,4-b]indol-1-one]
cytotoxicity at 25 µM (MDA-MB-231 cells [1]; [4]): 2.64 ± 0.7% | cytotoxicity at 25 µM (4T1 cells): 49.9 ± 3.23% | cytotoxicity at 25 µM (MCF-7 cells; [5]): 10.1 ± 2.2%

Cc1ccc(C(=O)c2c(-c3ccccc3)n(CCc3ccccc3)c(=O)c3c2c2ccccc2n3C)cc1 [10c, 9-Methyl-4-(4-methylbenzoyl)-2-phenethyl-3-phenyl-2,9-dihydro-1H-pyrido[3,4-b]indol-1-one]
cytotoxicity at 25 µM (MDA-MB-231 cells [1]; [4]): 15.6 ± 1.15% | cytotoxicity at 25 µM (4T1 cells): 60.5 ± 3.07% | cytotoxicity at 25 µM (MCF-7 cells; [5]): 26.2 ± 4.15%

Cn1c2ccccc2c2c(C(=O)c3ccc(C(F)(F)F)cc3)c(-c3ccccc3)n(CCc3ccccc3)c(=O)c21 [10d, 9-Methyl-2-phenethyl-3-phenyl-4-(4-(trifluoromethyl)benzoyl)-2,9-dihydro-1H-pyrido[3,4-b]indol-1-one]
cytotoxicity at 25 µM (MDA-MB-231 cells [1]; [4]): 11.5 ± 0.95% | cytotoxicity at 25 µM (4T1 cells): 22 ± 2.05% | cytotoxicity at 25 µM (MCF-7 cells; [5]): 9.32 ± 1%

Cn1c2ccccc2c2c(C(=O)c3ccc(F)cc3)c(-c3ccccc3)n(CCc3ccccc3)c(=O)c21 [10e, 4-(4-Fluorobenzoyl)-9-methyl-2-phenethyl-3-phenyl-2,9-dihydro-1H-pyrido[3,4-b]indol-1-one]
cytotoxicity at 25 µM (MDA-MB-231 cells [1]; [4]): 4 ± 0.41% | cytotoxicity at 25 µM (4T1 cells): 13.5 ± 1.16% | cytotoxicity at 25 µM (MCF-7 cells; [5]): 8.92 ± 0.8%

CCCCn1c(-c2ccccc2)c(C(=O)c2ccccc2)c2c3ccccc3n(C)c2c1=O [11a, 4-Benzoyl-2-butyl-9-methyl-3-phenyl-2,9-dihydro-1H-pyrido[3,4-b]indol-1-one]
cytotoxicity at 25 µM (MDA-MB-231 cells [1]; [4]): 36.6 ± 3.2%

CCCCn1c(-c2ccccc2)c(C(=O)c2ccc(OC)cc2)c2c3ccccc3n(C)c2c1=O [11b, 2-Butyl-4-(4-methoxybenzoyl)-9-methyl-3-phenyl-2,9-dihydro-1H-pyrido[3,4-b]indol-1-one]
cytotoxicity at 25 µM (MDA-MB-231 cells [1]; [4]): 30.3 ± 1.2%

CCCCn1c(-c2ccccc2)c(C(=O)c2ccc(C)cc2)c2c3ccccc3n(C)c2c1=O [11c, 2-Butyl-9-methyl-4-(4-methylbenzoyl)-3-phenyl-2,9-dihydro-1H-pyrido[3,4-b]indol-1-one]
cytotoxicity at 25 µM (MDA-MB-231 cells [1]; [4]): 31.2 ± 1.6%

CCCCn1c(-c2ccccc2)c(C(=O)c2ccc(C(F)(F)F)cc2)c2c3ccccc3n(C)c2c1=O [11d, 2-Butyl-9-methyl-3-phenyl-4-(4-(trifluoromethyl)benzoyl)-2,9-dihydro-1H-pyrido[3,4-b]indol-1-one]
cytotoxicity at 25 µM (MDA-MB-231 cells [1]; [4]): 14.7 ± 2.9%

CCCCn1c(-c2ccccc2)c(C(=O)c2ccc(F)cc2)c2c3ccccc3n(C)c2c1=O [11e, 2-Butyl-4-(4-fluorobenzoyl)-9-methyl-3-phenyl-2,9-dihydro-1H-pyrido[3,4-b]indol-1-one]
cytotoxicity at 25 µM (MDA-MB-231 cells [1]; [4]): 31.8 ± 1.8%

Cn1c2ccccc2c2c(C(=O)c3ccccc3)c(-c3ccccc3)n(-c3nc4ccccc4s3)c(=O)c21 [12a, 2-(Benzo[d]thiazol-2-yl)-4-benzoyl-9-methyl-3-phenyl-2,9-dihydro-1H-pyrido[3,4-b]indol-1-one]
cytotoxicity at 25 µM (MDA-MB-231 cells [1]; [4]): 26.9 ± 2.6%

COc1ccc(C(=O)c2c(-c3ccccc3)n(-c3nc4ccccc4s3)c(=O)c3c2c2ccccc2n3C)cc1 [12b, 2-(Benzo[d]thiazol-2-yl)-4-(4-methoxybenzoyl)-9-methyl-3-phenyl-2,9-dihydro-1H-pyrido[3,4-b]indol-1-one]
cytotoxicity at 25 µM (MDA-MB-231 cells [1]; [4]): 4.08 ± 1.1%

Cc1ccc(C(=O)c2c(-c3ccccc3)n(-c3nc4ccccc4s3)c(=O)c3c2c2ccccc2n3C)cc1 [12c, 2-(Benzo[d]thiazol-2-yl)-9-methyl-4-(4-methylbenzoyl)-3-phenyl-2,9-dihydro-1H-pyrido[3,4-b]indol-1-one]
cytotoxicity at 25 µM (MDA-MB-231 cells [1]; [4]): 31.3 ± 4%

Cn1c2ccccc2c2c(C(=O)c3ccc(C(F)(F)F)cc3)c(-c3ccccc3)n(-c3nc4ccccc4s3)c(=O)c21 [12d, 2-(Benzo[d]thiazol-2-yl)-9-methyl-3-phenyl-4-(4-(trifluoromethyl)benzoyl)-2,9-dihydro-1H-pyrido[3,4-b]indol-1-one]
cytotoxicity at 25 µM (MDA-MB-231 cells [1]; [4]): 24.5 ± 2.7%

Cn1c2ccccc2c2c(C(=O)c3ccc(F)cc3)c(-c3ccccc3)n(-c3nc4ccccc4s3)c(=O)c21 [12e, 2-(Benzo[d]thiazol-2-yl)-4-(4-fluorobenzoyl)-9-methyl-3-phenyl-2,9-dihydro-1H-pyrido[3,4-b]indol-1-one]
cytotoxicity at 25 µM (MDA-MB-231 cells [1]; [4]): 34.9 ± 1.7%

N.N.[Cl][Pt][Cl] [Cisplatin, reference compound]
Average cell death (%) MDA-MB-231 (MDA-MB-231 cells [1]; at 100 μM, SRB assay): 75 ± 4.3% | Average cell death (%) MCF-7 (MCF-7 cells; at 100 μM, SRB assay): 80 ± 6.2%

COc1cccc2c1C(=O)c1c(O)c3c(c(O)c1C2=O)C[C@@](O)(C(=O)CO)C[C@@H]3O[C@H]1C[C@H](N)[C@H](O)[C@H](C)O1 [Doxorubicin, reference compound]
cytotoxicity at 5 µM (MDA-MB-231 cells [1]; [4]): 80 ± 3.3% | Sphere formation (MDA-MB-231 cells [2]): completely abrogated sphere formation | Expression of BCL-2 [3]: markedly reduced | Expression of Survivin [3]: markedly reduced | cytotoxicity at 5 µM (MCF-7 cells; [5]): 85 ± 5.3%
